Results reported in paper PMC8415080 (Pharmacology Research & Perspectives, 2021).

Legend:
H460 cells [1] = experiment: Mitochondria respiration profiling; format: cell-based, human
Summary of the method: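 On the XF96, basal OCR was followed by injection of test compound doses (10X), then oligomycin (1 µg/ml), FCCP, and rotenone plus antimycin A (1 µM each). Cycles were 4 min mix, 3 min measure; control injections were medium. OCR expressed as fold of vehicle.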

H460 cells [2] = experiment: Total and mitochondrial ATP content; format: cell-based, human
Summary of the method: (§1)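 Cells (8000/well) were incubated 18 h at 37℃ (5% CO2). Test compound was added at half‐log doses, final 10 nM–10 µM, to paired plates for 1 h, with or without 100 µM iodoacetate. ATP was read by CellTiter‐Glo luminescence: mitochondrial ATP with iodoacetate, global ATP without. Mean ± SD.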

H460 cells [3] = experiment: Apoptosis assay; format: cell-based, human
patients [4] = details: no reference given; cited from earlier work
H460 cells [5] = experiment: Proliferation assay; format: cell-based, human
ferret = experiment: Ferret model of emesis; format: in vivo; details: increasing doses; for induction of emesis (retches and vomits): 2 h test
[6] = Plasma pharmacokinetics after intravenous and oral administration; format: in vivo, C57BL/6J mice
Summary of the method: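 Plasma pharmacokinetics in C57BL/6J mice: intravenous test compound at 3 mg/kg, and escalating oral doses of 10, 30 and 75 mg/kg.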

[7] = test system: mitochondria isolated from liver of OF1; format: biochemical; details: 7.5 µM
Summary of the method: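 Polarographic measurement of oxidation and phosphorylation rates in mitochondria isolated from liver of female OF1 mice, over a range of test compound doses.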

H460‐LKB1 cells [8] = experiment: Total and mitochondrial ATP content; format: cell-based, human; details: H460‐LKB1, whatever the dose
Summary of the method: as §1

MRP2 = MRP2 (Homo sapiens, UniProt Q92887); experiment: In vitro transporter inhibition; format: in vitro ADME
CCK1R = CCK1R (Homo sapiens, UniProt P32238); experiment: Cerep in vitro safety screen, competition with reference ligand binding; details: 10 µM
Summary of the method: (§2)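 Cerep in vitro safety screen: test compound at 10 µM assessed for competition with reference ligand binding across a panel of 300 receptors.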

H460 WT cells = experiment: mTOR/AMPK pathway signaling; format: cell-based, human; details: WT H460, over 60 min
U87 cells = experiment: Mitochondrial ATP content; format: cell-based; details: Homo sapiens, U-87 MG, 1 h, read-out: IC50 mitochondrial ATP production
Summary of the method: as §1

KARPAS 422 cells [9] = experiment: Glucose and lactate levels; format: cell-based, human
OxPhos‐Eµ‐Myc lymphoma = experiment: B‐cell lymphoma in vivo study, OxPhos‐Eµ‐Myc; design: species or system C57BL/6 mice; details: 30 mg/kg p.o. QD, OxPhos‐Eµ‐Myc‐bearing mice
Summary of the method: (§3)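 Syngeneic female C57BL/6J Ola Hsd mice, 6 weeks old, received 1 × 10^5 viable Eμ‐Myc cells in PBS by tail vein. Oral dosing began 6 days later, when inguinal nodes became palpable: 30 mg/kg daily at 10 ml/kg in PEG200/Solutol HS15/water (30%/5%/65%), or vehicle alone; n = 10/group. Weight and node palpation every 2–3 days. Mice sacrificed at illness signs; node tumors and spleens weighed. Kaplan–Meier survival, log‐rank test.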

MLK2 = MLK2 (Homo sapiens, UniProt Q02779); experiment: DiscoverX KiNativ in situ kinase selectivity panel on live Jurkat cells; format: cell-based; details: 10 µM
MDA‐MB231 cells = experiment: Mitochondrial ATP content; format: cell-based; details: Homo sapiens, MDA-MB-231, 1 h, read-out: IC50 mitochondrial ATP production
Summary of the method: as §1

[10] = test system: H460‐luc2 orthotopic tumors; experiment: Orthotopic H460 lung tumor model; format: in vivo, Balb/CJ‐Nude mice; details: 30 mg/kg p.o. QD from D7
Summary of the method: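 Male Balb/c Nude mice, 7 weeks old, were anaesthetised i.p. with Rompun (20 mg/kg) plus Imalgene (100 mg/kg). They were inoculated intrabronchially via an oral catheter with 25 µl of H460‐Luc2 cells at 20 million/ml in PBS. Mice were allocated by bioluminescence at D7 and dosed orally at 30 mg/kg daily for 15 days (3 mg/ml in PEG200/Solutol HS15/water 30%/5%/65%, 10 ml/kg) or vehicle; n = 9/group. Imaging at D7/D14/D21 used 12 min post i.p. D‐luciferin (2 mg). Tumors were measured at termination; t‐test.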

H460‐LKB1 cells [11] = experiment: Apoptosis assay; format: cell-based, human; details: H460‐LKB1, even at 10 µM
[12] = Tissue distribution after single oral administration; format: in vivo, C57BL/6J mice; details: male, C57BL/6J, mouse, 30 mg/kg
H460‐LKB1 cells [13] = experiment: mTOR/AMPK pathway signaling; format: cell-based, human; details: H460‐LKB1, within minutes after exposure
OAT1 = OAT1 (Homo sapiens, UniProt Q4U2R8); experiment: In vitro transporter inhibition; format: in vitro ADME
LL/2 cells [14] = experiment: Proliferation assay; format: cell-based; details: Mus musculus, LL/2, read-out: apparent IC50 proliferation
P‐gp = P‐gp (Homo sapiens, UniProt P08183); experiment: In vitro transporter inhibition; format: in vitro ADME; details: expressed in MDCKII
Hep3B cells = experiment: Mitochondrial ATP content; format: cell-based; details: Homo sapiens, 1 h, read-out: IC50 mitochondrial ATP production
Summary of the method: as §1

[15] = test system: mouse acute myeloid leukemia; details: ref Luna Yolba, in revision; cited from earlier work
198 kinases = experiment: DiscoverX KiNativ in situ kinase selectivity panel on live Jurkat cells; format: cell-based; details: 10 µM
A2AR = A2AR (Homo sapiens, UniProt P29274); experiment: Cerep in vitro safety screen, competition with reference ligand binding; details: 10 µM
Summary of the method: as §2

OATP1B3 = OATP1B3 (Homo sapiens, UniProt Q9NPD5); experiment: In vitro transporter inhibition; format: in vitro ADME
[16] = target: Complex I purified from bovine heart (Bos taurus, UniProt P03887+P17694+P42026); experiment: MitoTox Complex I OxPhos Activity Assay; format: biochemical
Summary of the method: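 MitoTox Complex I kit: Complex I purified from bovine heart and immunocaptured on the plate by specific antibodies. Activity followed as the decrease in absorbance at 340 nm from NADH oxidation.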

CCK2R = CCK2R (Homo sapiens, UniProt P32239); experiment: Cerep in vitro safety screen, competition with reference ligand binding; details: 10 µM
Summary of the method: as §2

[17] = test system: glycolytic‐Eµ‐Myc lymphoma; experiment: B‐cell lymphoma in vivo study, glycolytic‐Eµ‐Myc; design: species or system C57BL/6 mice; details: 30 mg/kg p.o. QD, glycolytic‐Eµ‐Myc‐bearing mice
Summary of the method: as §3

BCRP = BCRP (Homo sapiens, UniProt Q9UNQ0); experiment: In vitro transporter inhibition; format: in vitro ADME
LL/2 cells [18] = experiment: Apoptosis assay; format: cell-based, mouse; details: LL/2, even at 10 µM
OATP1B1 = OATP1B1 (Homo sapiens, UniProt Q9Y6L6); experiment: In vitro transporter inhibition; format: in vitro ADME
KARPAS 422 cells [19] = experiment: Proliferation assay; format: cell-based; details: Homo sapiens, KARPAS-422, read-out: IC50 proliferation
OCT1 = OCT1 (Homo sapiens, UniProt O15245); experiment: In vitro transporter inhibition; format: in vitro ADME
[20] = test system: OxPhos‐Eµ‐Myc and glycolytic‐Eµ‐Myc lymphoma cells; experiment: In vitro cell death assay; format: cell-based, mouse; details: 10 µM, 24 h, DAPI positive cells
Summary of the method: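 Primary Eμ‐Myc cells were maintained in DMEM with 10% FBS, 2‐mercaptoethanol (50 µM), L‐asparagine (0.37 mM) and HEPES (10 mM, pH 7.4). Cells (2 × 10^5/well) were exposed to test compound or DMSO for 24 h, stained with DAPI (0.5 µg/ml) and analysed by flow cytometry. Cell death = % DAPI‐positive in treated cells ÷ % DAPI‐positive in control. Mean of 4 independent experiments, 5 clones per group.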

patients [21] = details: 18 patients with advanced solid tumors; cited from earlier work

A2AR, sequence (P29274 whole entry): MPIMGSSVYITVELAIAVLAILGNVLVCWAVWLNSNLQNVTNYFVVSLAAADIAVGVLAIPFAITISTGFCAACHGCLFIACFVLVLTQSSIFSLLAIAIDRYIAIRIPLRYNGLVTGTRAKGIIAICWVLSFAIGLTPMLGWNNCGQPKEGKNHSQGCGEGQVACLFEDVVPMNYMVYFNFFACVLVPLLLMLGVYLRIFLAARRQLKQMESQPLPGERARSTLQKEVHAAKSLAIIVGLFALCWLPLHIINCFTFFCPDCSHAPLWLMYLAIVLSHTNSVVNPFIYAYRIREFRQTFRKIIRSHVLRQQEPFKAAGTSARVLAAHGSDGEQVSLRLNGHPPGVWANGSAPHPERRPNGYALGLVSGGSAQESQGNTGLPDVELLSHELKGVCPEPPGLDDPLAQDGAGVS
BCRP, sequence (Q9UNQ0 whole entry, species assumed): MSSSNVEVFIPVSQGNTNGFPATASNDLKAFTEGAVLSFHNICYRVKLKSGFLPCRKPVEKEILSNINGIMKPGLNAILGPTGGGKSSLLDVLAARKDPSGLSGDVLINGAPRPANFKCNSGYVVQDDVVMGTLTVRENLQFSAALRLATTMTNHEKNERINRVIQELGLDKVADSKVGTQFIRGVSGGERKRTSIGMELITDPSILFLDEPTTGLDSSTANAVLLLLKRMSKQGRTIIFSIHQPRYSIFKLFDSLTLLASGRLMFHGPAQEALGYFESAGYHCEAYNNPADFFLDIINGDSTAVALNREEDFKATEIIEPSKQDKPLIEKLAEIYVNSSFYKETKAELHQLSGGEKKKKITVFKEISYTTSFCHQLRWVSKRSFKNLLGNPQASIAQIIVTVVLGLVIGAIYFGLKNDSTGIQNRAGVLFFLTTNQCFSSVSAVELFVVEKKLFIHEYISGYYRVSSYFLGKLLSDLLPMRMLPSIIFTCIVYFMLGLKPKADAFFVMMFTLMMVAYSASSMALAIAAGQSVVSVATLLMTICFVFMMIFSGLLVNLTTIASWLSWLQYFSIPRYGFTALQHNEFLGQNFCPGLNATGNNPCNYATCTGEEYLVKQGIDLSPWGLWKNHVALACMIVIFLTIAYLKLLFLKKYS
P‐gp, sequence (P08183 whole entry): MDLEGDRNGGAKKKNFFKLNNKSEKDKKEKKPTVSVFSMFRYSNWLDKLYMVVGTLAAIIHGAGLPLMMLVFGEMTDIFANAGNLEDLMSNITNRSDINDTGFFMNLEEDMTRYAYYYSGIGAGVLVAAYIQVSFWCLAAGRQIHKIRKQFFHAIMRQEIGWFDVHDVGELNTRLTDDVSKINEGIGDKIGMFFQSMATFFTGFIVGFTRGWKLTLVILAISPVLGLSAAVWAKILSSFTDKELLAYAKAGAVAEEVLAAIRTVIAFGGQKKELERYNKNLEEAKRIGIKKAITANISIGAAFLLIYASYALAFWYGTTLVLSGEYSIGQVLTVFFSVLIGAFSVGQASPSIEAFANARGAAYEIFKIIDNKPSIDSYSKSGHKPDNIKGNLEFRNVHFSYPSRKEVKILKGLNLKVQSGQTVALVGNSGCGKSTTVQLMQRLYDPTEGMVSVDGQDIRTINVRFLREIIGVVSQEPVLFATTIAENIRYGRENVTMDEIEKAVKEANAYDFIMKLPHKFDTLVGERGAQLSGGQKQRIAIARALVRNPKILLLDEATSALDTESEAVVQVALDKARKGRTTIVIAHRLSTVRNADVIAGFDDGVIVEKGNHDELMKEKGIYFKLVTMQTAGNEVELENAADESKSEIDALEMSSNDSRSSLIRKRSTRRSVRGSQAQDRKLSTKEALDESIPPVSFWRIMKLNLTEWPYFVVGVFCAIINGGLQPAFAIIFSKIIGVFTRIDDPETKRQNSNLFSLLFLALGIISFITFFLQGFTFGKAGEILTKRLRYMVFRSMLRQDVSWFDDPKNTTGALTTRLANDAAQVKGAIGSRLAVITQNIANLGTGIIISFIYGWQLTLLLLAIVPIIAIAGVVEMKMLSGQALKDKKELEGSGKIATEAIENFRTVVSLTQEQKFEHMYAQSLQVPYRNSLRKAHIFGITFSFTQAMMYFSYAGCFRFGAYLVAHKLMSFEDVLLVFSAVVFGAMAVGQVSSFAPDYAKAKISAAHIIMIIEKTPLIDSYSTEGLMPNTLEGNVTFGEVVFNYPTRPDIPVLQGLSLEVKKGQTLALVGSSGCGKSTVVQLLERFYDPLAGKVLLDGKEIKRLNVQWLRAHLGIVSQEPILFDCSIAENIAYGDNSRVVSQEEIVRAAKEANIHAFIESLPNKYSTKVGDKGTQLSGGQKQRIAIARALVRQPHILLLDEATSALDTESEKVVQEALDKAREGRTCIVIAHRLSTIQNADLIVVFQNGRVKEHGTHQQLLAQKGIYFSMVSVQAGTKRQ
OCT1, sequence (O15245 whole entry): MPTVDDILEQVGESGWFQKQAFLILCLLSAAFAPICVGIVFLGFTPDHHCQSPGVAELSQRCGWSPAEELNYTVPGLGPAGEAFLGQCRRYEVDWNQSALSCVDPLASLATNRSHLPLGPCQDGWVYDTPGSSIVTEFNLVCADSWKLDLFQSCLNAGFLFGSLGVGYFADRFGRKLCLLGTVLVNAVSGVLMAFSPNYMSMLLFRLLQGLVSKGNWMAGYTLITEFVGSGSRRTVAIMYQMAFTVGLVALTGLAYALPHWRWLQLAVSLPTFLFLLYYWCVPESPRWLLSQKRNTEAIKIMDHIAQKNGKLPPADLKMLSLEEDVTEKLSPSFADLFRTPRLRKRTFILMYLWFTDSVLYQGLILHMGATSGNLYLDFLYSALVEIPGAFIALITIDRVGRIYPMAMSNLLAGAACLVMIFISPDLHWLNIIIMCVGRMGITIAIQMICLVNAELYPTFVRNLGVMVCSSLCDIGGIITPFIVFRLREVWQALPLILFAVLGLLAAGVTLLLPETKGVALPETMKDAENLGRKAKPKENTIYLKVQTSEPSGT
MLK2, sequence (Q02779 whole entry): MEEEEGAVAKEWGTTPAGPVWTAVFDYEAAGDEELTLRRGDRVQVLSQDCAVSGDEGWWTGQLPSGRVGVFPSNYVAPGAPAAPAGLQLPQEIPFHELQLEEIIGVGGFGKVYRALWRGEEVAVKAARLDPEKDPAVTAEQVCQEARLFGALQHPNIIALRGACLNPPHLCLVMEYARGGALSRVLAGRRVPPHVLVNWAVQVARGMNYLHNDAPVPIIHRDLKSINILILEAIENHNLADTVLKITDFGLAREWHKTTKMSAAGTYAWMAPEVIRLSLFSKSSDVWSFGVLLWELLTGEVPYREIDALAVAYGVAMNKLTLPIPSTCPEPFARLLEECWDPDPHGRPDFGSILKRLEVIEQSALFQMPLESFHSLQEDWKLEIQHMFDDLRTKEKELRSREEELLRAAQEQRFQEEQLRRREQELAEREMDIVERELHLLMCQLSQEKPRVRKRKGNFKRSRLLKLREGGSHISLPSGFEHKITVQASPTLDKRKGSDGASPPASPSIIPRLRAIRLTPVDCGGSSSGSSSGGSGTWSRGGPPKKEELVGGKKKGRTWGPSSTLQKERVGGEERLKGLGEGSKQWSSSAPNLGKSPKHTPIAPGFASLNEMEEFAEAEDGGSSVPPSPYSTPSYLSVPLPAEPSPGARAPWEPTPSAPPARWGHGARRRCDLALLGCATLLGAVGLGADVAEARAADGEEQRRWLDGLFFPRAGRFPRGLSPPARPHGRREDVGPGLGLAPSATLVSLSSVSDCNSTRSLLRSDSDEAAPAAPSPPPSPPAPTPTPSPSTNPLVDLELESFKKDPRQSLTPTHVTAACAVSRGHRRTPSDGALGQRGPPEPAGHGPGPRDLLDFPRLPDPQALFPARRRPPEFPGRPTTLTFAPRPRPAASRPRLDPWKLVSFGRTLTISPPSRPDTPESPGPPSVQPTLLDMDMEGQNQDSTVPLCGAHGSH
CCK1R, sequence (P32238 whole entry, species assumed): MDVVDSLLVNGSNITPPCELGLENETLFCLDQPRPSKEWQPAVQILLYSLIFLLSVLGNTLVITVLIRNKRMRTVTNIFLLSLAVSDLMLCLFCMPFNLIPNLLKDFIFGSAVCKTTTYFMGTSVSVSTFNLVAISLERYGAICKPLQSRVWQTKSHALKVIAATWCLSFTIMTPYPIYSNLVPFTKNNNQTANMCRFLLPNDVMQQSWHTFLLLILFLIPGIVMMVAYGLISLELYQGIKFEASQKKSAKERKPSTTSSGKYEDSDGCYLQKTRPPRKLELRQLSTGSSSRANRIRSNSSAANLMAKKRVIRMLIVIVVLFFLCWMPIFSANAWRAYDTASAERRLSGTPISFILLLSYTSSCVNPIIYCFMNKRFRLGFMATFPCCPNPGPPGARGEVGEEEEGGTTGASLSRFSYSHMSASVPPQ
OATP1B3, sequence (Q9NPD5 whole entry): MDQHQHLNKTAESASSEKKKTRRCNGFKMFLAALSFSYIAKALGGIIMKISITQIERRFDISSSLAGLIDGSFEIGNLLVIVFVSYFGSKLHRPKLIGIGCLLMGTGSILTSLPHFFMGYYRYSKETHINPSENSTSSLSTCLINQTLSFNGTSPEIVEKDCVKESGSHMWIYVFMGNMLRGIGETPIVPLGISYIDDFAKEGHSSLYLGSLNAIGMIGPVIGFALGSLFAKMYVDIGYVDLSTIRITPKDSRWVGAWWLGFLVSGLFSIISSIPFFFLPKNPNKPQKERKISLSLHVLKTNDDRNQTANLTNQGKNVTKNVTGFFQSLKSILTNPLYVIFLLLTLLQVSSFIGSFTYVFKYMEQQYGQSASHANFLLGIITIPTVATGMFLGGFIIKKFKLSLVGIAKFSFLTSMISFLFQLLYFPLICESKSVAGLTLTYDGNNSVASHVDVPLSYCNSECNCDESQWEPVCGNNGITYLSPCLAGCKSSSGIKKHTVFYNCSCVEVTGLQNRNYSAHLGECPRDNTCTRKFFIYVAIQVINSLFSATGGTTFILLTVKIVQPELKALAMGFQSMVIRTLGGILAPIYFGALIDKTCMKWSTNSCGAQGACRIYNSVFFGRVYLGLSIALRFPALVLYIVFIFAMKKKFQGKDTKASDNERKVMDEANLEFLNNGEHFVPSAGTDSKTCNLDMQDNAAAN

Cc1cc(-c2nc(-c3ccc(OC(F)(F)F)cc3)no2)nn1Cc1ccnc(N2CCN(C3CC3)CC2)c1 [BAY87‐2243, reference compound]
dose at which an effect on OCR is detected (H460 cells [1]): above 100 nM | dose at which mitochondrial ATP production is significantly inhibited (H460 cells [2]): less than or equal to 1 nM | dose at which apoptosis is significantly affected (printed: inhibited) (H460 cells [3]; H460): less than or equal to 1 nM | emesis in patients, clinical phase 1 (patients [4]): induction of emesis in patients | dose at which proliferation is significantly inhibited (H460 cells [5]; H460): less than or equal to 1 nM | what limited dose escalation (ferret): limited by toxicity | induction of emesis (retches and vomits) (ferret): induced retches and vomits from half of the first patient Cmax

COc1ccc(C(O)COc2ccc(-c3csc(-c4ccc(OCC(O)c5ccc(OC)c(OC)c5)cc4)n3)cc2)cc1OC (stereo not shown) [EVT‐701, 1‐(3,4‐dimethoxyphenyl)‐2‐[4‐[2‐[4‐[2‐(3,4‐dimethoxyphenyl)‐2‐hydroxy‐ethoxy]phenyl]‐thiazol‐4‐yl]‐phenoxy]ethanol]
F (bioavailability) ([6]; AUC of 10 mg/kg oral dose vs AUC of intravenous dose, 10 mg/kg): 64% | half-life ([6]; C57BL/6J, mouse, plasma, po, 10 mg/kg): 4.1 h | dose‐proportionality ([6]; oral 10, 30 and 75 mg/kg): conserved from 10 to 75 mg/kg | inhibition of NADH oxidation and phosphorylation of ADP into ATP [7]: 80% | IC50 (H460 cells [3]; Homo sapiens, NCI-H460, read-out: IC50 apoptosis induction): 96 ± 28 nM | total ATP (H460‐LKB1 cells [8]): remains unchanged | IC50 (MRP2): > 30000 nM | increase of ligand binding to CCK1R (CCK1R): more than 50% | 4E‐BP1, Raptor and ACC phosphorylation (H460 WT cells): unaffected | IC50 (U87 cells): 74 ± 38 nM | glucose consumption and lactate release (KARPAS 422 cells [9]): increased glucose consumption and lactate release | lymphomas harvested vs Vehicle (OxPhos‐Eµ‐Myc lymphoma): significantly smaller | overall survival (OxPhos‐Eµ‐Myc lymphoma): significant increase | progression‐free survival (OxPhos‐Eµ‐Myc lymphoma; not shown): significant increase | increase of MLK2 activity (MLK2): more than 30% | IC50 (MDA‐MB231 cells): 52 ± 18 nM | decrease of tumor volume at D21 [10]: 60% | induction of apoptosis (H460‐LKB1 cells [11]): no induction of apoptosis | Kp ([12]; brain): 0.25 | Kp ([12]; heart): 4.2 | Kp ([12]; kidney): 4.5 | Kp ([12]; liver): 5.9 | Kp ([12]; lung): 2.3 | Kp ([12]; pancreas): 4.5 | phosphorylation of 4E‐BP1 (Serine 65), Raptor and ACC downstream of AMPK (H460‐LKB1 cells [13]): increased phosphorylation state | IC50 (OAT1): > 30000 nM | IC50 (LL/2 cells [14]): 295 ± 52 nM | P‐gp transport (P‐gp): not affected | IC50 (Hep3B cells): 81 ± 12 nM | rescue of inhibitory effect on respiration [15]: rescued by succinate | inhibition of kinase activity, any of the 198 kinases of the panel (198 kinases): ≤ 30% | decrease of ligand binding to A2AR (A2AR): more than 50% | IC50 (OATP1B3): 2400 ± 200 nM | IC50 [16]: 300 nM | increase of ligand binding to CCK2R (CCK2R): more than 50% | overall survival [17]: no effect | weight of lymphomas vs Vehicle [17]: similar | progression‐free survival ([17]; data not shown): no effect | IC50 (H460 cells [5]; Homo sapiens, NCI-H460, read-out: apparent IC50 proliferation): 68 ± 27 nM | IC50 (BCRP): 4100 ± 2700 nM | what limited dose escalation (ferret): by solubility | induction of emesis (retches and vomits) (ferret): didn't | cell death induction (LL/2 cells [18]): no significant cell death | IC50 (OATP1B1): 1100 ± 100 nM | IC50 (KARPAS 422 cells [19]): 188 ± 50 nM | IC50 (OCT1): > 30000 nM | sensitivity to cell death induction, OxPhos‐Eµ‐Myc vs glycolytic‐Eµ‐Myc cells [20]: more sensitive

Cc1nc(-c2nc(-c3ccc(OC(F)(F)F)cc3)no2)nn1Cc1cccc(N2CCC(S(C)(=O)=O)CC2)c1 [IACS‐010759]
tolerability in phase 1 (patients [21]): well‐tolerated
